Our source for the Activity and IC50 values is ChEMBL document CHEMBL4251545, “Design and synthesis of cenocladamide analogues and their evaluation against breast cancer cell lines” (Medchemcomm, 2017).

SMILES strings stand for the structures. The source made the active and inactive calls. The calls are words filed in the database; no cut-off is given here.

The subject of series [1] is Hs-578T. The series can be described thus: Cytotoxicity against human Hs 578T cells at 0.5 uM after 3 days by DAPI staining-based fluorescence microscopic method relative to control. It is filed as functional. The conditions noted are these: in the assay text read “at 1 uM” for “at 0.5 uM”. Put shortly: (§1)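 Controls were 0.5% DMSO (negative) and 1 μM doxorubicin (positive). Cells were fixed in 3.7% formaldehyde, stained with 0.4 μg mL–1 DAPI, and nuclei counted by automated fluorescence microscopy. Proliferation % and cell-loss % were calculated against a 24 h cell count and the DMSO 72 h count.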

The subject of series [2] is HCC38. The experiment in a line: Cytotoxicity against human HCC38 cells at 0.5 uM after 3 days by DAPI staining-based fluorescence microscopic method relative to control. Type of series: functional. The conditions noted are these: in the assay text read “at 1 uM” for “at 0.5 uM”. Put shortly: as §1
Series [3] deals with MDA-MB-468. The experiment in a line: Cytotoxicity against human MDA-MB-468 cells at 0.5 uM after 3 days by DAPI staining-based fluorescence microscopic method relative to control. Type of series: functional. The settings on record: in the assay text read “at 1 uM” for “at 0.5 uM”. Put shortly: as §1
For series [4], the system named is BT-549. The series can be described thus: Cytotoxicity against human BT549 cells at 0.5 uM after 3 days by DAPI staining-based fluorescence microscopic method relative to control. Type of series: functional. The conditions noted are these: in the assay text read “at 1 uM” for “at 0.5 uM”. Put shortly: as §1
For series [5], the system named is T47D. The experiment in a line: Cytotoxicity against human T47D cells at 0.5 uM after 3 days by DAPI staining-based fluorescence microscopic method relative to control. Type of series: functional. The conditions noted are these: in the assay text read “at 1 uM” for “at 0.5 uM”. Put shortly:
as §1

Series [6] deals with MCF7. The experiment in a line: Cytotoxicity against human MCF7 cells at 0.5 uM after 3 days by DAPI staining-based fluorescence microscopic method relative to control. Type of series: functional. The settings on record: in the assay text read “at 1 uM” for “at 0.5 uM”. Put shortly:
as §1

The subject of the next series is HMEC. The series can be described thus: Cytotoxicity against immortalized HMEC at 0.5 uM after 3 days by DAPI staining-based fluorescence microscopic method relative to control. The settings on record: human, 72 h, 1 µM, in the assay text read “at 1 uM” for “at 0.5 uM”. Type of series: cell-based. Put shortly:
as §1

Series [7] relates to MDA-MB-231. The experiment in a line: Cytotoxicity against human MDA-MB-231 cells at 0.5 uM after 3 days by DAPI staining-based fluorescence microscopic method relative to control. It is filed as functional. The settings on record: in the assay text read “at 1 uM” for “at 0.5 uM”. Put shortly:
as §1

The test system of series [8] is MDA-MB-231. The series can be described thus: Antiproliferative activity against human MDA-MB-231 cells at 20 uM after 3 days by DAPI staining-based fluorescence microscopic method relative to control. It is filed as functional. Put shortly:
as §1

The test system of series [9] is MDA-MB-231. The series can be described thus: Cytotoxicity against human MDA-MB-231 cells at 20 uM after 3 days by DAPI staining-based fluorescence microscopic method relative to control. It is filed as functional.
The test system of series [10] is MDA-MB-231. The series can be described thus: Antiproliferative activity against human MDA-MB-231 cells after 3 days by DAPI staining-based fluorescence microscopic method. The conditions noted are these: MDA-MB-231, 72 h. It is filed as functional, cell-based. Put shortly: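 Fixed in 3.7% formaldehyde, nuclei stained with 0.4 μg mL–1 DAPI, counted by automated fluorescence microscopy. Proliferation normalised to 0.5% DMSO and to 24 h cell count; IC50 from dose response.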

The next series has as its system SK-BR-3. The series can be described thus: Cytotoxicity against human SKBR3 cells at 20 uM after 3 days by DAPI staining-based fluorescence microscopic method relative to control. It is filed as functional.
In series [11] the test system is Hs-578T. The experiment in a line: Cytotoxicity against human Hs 578T cells at 20 uM after 3 days by DAPI staining-based fluorescence microscopic method relative to control. It is filed as functional.
Series [12] has as its system HCC38. The experiment in a line: Cytotoxicity against human HCC38 cells at 20 uM after 3 days by DAPI staining-based fluorescence microscopic method relative to control. Type of series: functional.
Series [13] concerns MDA-MB-468. The experiment in a line: Cytotoxicity against human MDA-MB-468 cells at 20 uM after 3 days by DAPI staining-based fluorescence microscopic method relative to control. Type of series: functional.
Series [14] deals with BT-549. The experiment in a line: Cytotoxicity against human BT549 cells at 20 uM after 3 days by DAPI staining-based fluorescence microscopic method relative to control. It is filed as functional.
Series [15] relates to T47D. The series can be described thus: Cytotoxicity against human T47D cells at 20 uM after 3 days by DAPI staining-based fluorescence microscopic method relative to control. It is filed as functional.
In series [16] the test system is MCF7. The experiment in a line: Cytotoxicity against human MCF7 cells at 20 uM after 3 days by DAPI staining-based fluorescence microscopic method relative to control. Type of series: functional.
Series [17] concerns MDA-MB-231. The series can be described thus: Induction of nuclear morphological changes in human MDA-MB-231 cells assessed as nuclear fragmentation by Hoechst 33342 staining-based fluorescence microscopic method. It is filed as functional, cell-based. Put shortly: (§2)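 Stained 60 min with 1 μg mL–1 Hoechst 33342 and 300 nM MitoTracker Deep Red in RPMI/10% FBS, then imaged by automated fluorescence microscopy. Mitochondrial mass taken as mean cytoplasmic MitoTracker intensity. Nuclear fragmentation index from an apoptosis image-analysis module.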

Series [18] concerns MDA-MB-231. The series can be described thus: Cytotoxicity against human MDA-MB-231 cells by MitoTracker Deep Red staining-based fluorescence microscopic method. Type of series: functional, cell-based. Put shortly:
as §2

For series [19], the system named is MDA-MB-231. The experiment in a line: Induction of necrosis in human MDA-MB-231 cells at 40 uM after 24 hrs by acridine orange/ethidium bromide staining-based flow cytometric method. Type of series: functional, cell-based.
The subject of series [20] is MDA-MB-231. The experiment in a line: Cell cycle arrest in human MDA-MB-231 cells assessed as accumulation at S phase at 25 uM after 72 hrs by EdU incorporation-based fluorescence microscopic method. Type of series: functional. Put shortly:
(§3)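 Cells exposed 72 h to 0.2–25 μM, then pulsed 30 min with 30 μM EdU. Fixed in 3.7% paraformaldehyde, permeabilised with 0.1% Triton X100. EdU click-labelled with AF488. Blocked in 3% BSA, then anti-pHH3 (S10) 1:250 and AF647 secondary with Hoechst. S and M phases scored by automated imaging cell-cycle module.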

Series [21] concerns MDA-MB-231. The series can be described thus: Cell cycle arrest in human MDA-MB-231 cells assessed as accumulation at M phase at 25 uM after 72 hrs by pHH3 detection-based fluorescence microscopic method. Type of series: functional. Put shortly: as §3
Series [22] deals with MDA-MB-231. The series can be described thus: Induction of reactive oxygen species generation in human MDA-MB-231 cells at 6 uM after 3 hrs by H2DCFDA dye-based fluorescence microscopic method relative to control. Type of series: functional. Put shortly:
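Exposed 3 or 24 h to 6 μM, with or without 3 mM N-acetyl-L-cysteine. Cells then loaded with 10 μM H2DCFDA for 30 min at 37 °C, washed with PBS, and fluorescence intensity read by automated fluorescence microscopy.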

For series [23], the system named is MDA-MB-231. The experiment in a line: Induction of reactive oxygen species generation in human MDA-MB-231 cells at 20 uM after 24 hrs by H2DCFDA dye-based fluorescence microscopic method. It is filed as functional, cell-based. Put shortly:
(§4)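 MDA-MB-231 cells were exposed for 3 or 24 h, with or without 3 mM N-acetyl-L-cysteine. Intracellular ROS was probed with 10 μM H2DCFDA for 30 min at 37 °C. After a PBS wash, fluorescence intensity was quantified by automated fluorescence microscopy. Cells were grown at 37 °C, 5% CO2.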

Series [24] deals with MDA-MB-231. The series can be described thus: Induction of reactive oxygen species generation in human MDA-MB-231 cells at 6 uM after 24 hrs by H2DCFDA dye-based fluorescence microscopic method. It is filed as functional, cell-based. The settings on record: 20 uM, in the assay text read “at 20 uM” for “at 6 uM”. Put shortly: as §4
Series [25] relates to MDA-MB-231. The experiment in a line: Induction of reactive oxygen species generation in human MDA-MB-231 cells at 6 uM after 3 hrs in presence of N-acetyl-L-cysteine by H2DCFDA dye-based fluorescence microscopic method. Type of series: functional, cell-based. The conditions noted are these: 20 uM, in the assay text read “at 20 uM” for “at 6 uM”. Put shortly:
as §4

Turning to `COc1cccc2c1C(=O)c1c(O)c3c(c(O)c1C2=O)C[C@@](O)(C(=O)CO)C[C@@H]3O[C@H]1C[C@H](N)[C@H](O)[C@H](C)O1` [DOXORUBICIN], the Activity in the series on Hs-578T [1], in the series with HCC38 [2], in the series with MDA-MB-468 [3], in the series with BT-549 [4], in the series with T47D [5] and with MCF7 [6] was 0.2 - 50% throughout. Also, the results for the Activity in the series with HMEC and with MDA-MB-231 [7] were 23.9% and 0.2 - 50%, respectively.
In the series on MDA-MB-231 [8], `COc1cc(/C=C/C(=O)N2C=CC(=O)CC2)cc(OC)c1OC` came in with an Activity of 50%.
Take `COc1cc(CCC(=O)N2C=CC(=O)CC2)cc(OC)c1OC`: the result in the series on MDA-MB-231 [8] was inactive.
Broadly, the IC50 is the concentration that inhibits the measured activity by half. Read a low IC50 as greater potency in that assay. `COc1cc(/C=C/C(=O)N2CCC(=O)CC2)cc(OC)c1O`: the Activity is recorded as 60% with MDA-MB-231 [9]; “>=15 - 80%” in the series on SK-BR-3; “>=15 - 80%” in the series with Hs-578T [11]; “>=15 - 80%” in the series with HCC38 [12]; “>=15 - 80%” with MDA-MB-468 [13]; “>=15 - 80%” in the series on BT-549 [14]. In addition, the values for the Activity entry with T47D [15], with MCF7 [16] and with MDA-MB-231 [22] were “>=15 - 80%”, “>=15 - 80%” and 20%, respectively. In the series with MDA-MB-231 [10], the IC50 was found to be 6.6 µM. Moreover, the outcome with MDA-MB-231 [17], in the series on MDA-MB-231 [18] and in the series on MDA-MB-231 [19] was Active. Besides, the result in the series with MDA-MB-231 [20] and in the series with MDA-MB-231 [21] was inactive.
Take `COc1cc(/C=C/C(=O)N2CCCCC2)cc(OC)c1O`: the result with MDA-MB-231 [17], in the series with MDA-MB-231 [18], in the series with MDA-MB-231 [23], in the series on MDA-MB-231 [24] and in the series with MDA-MB-231 [25] was inactive.
`O=C1C=CN(C(=O)/C=C/c2ccccc2)CC1` yielded an Activity with MDA-MB-231 [8] of 50%.
